Data set [1] in a line: Toxicity against brine shrimp. The note with it: artemia, in vivo; read-out: LD50 (the source's name). In kind it is organism-based.
The test system of data set [2] is Radical scavenging activity. Put plainly: Antioxidant activity assessed as DPPH radical scavenging activity. In kind it is functional. The gist of the method: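 Test sample in EtOH mixed with a 0.1 mM DPPH solution in EtOH (concentration before mixing). Absorbance read at 517 nm after 20 min. Scavenging taken as the drop in DPPH absorbance, expressed as a percentage of a DPPH control without sample. Catechin served as the positive control.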
In general terms: DPPH is a stable violet radical that fades when it is reduced.

LC50 and IC50 data for 7 molecules are collected here from ChEMBL document CHEMBL1146568, “Xanthones and benzophenones from the stems of Garcinia multiflora” (J Nat Prod, 2003).

For orientation: pIC50 means the negative decadic logarithm of the IC50, by convention in mol/L.

Structures are written as SMILES. pIC50: −log10 of the molar value.

Turning to `O=C(c1cccc(O)c1)c1c(O)cc(O)cc1O`, the LC50 in data set [1] was greater than 100 µM. Besides, the negative-log IC50 (pIC50) in data set [2] is 4.18. For `COc1cc(O)cc(O)c1C(=O)c1ccc(O)c(O)c1`, in that order: greater than 100 µM and 5.11. Taken in the same sequence, the figures for `O=C(c1ccc(O)c(O)c1)c1c(O)cc(O)cc1O` [MACLURIN] were 43.1 µM and 5.28. For `Oc1cc(O)c2c(c1)OC(c1ccc(O)c(O)c1)C(O)C2` (configuration not stated) [CATECHIN], the pIC50 in data set [2] is 5.60. On to `COc1ccc2cc3[n+](cc2c1OC)CCc1cc2c(cc1-3)OCO2` [BERBERINE CHLORIDE], for which the LC50 in data set [1] was found to be 67 µM. Take `CC(C)=CCC/C(C)=C\CC1(CC=C(C)C)C(=O)C(O)=Cc2oc3cc(O)cc(O)c3c(=O)c21` (configuration not stated) [GARCINIANONE B]: the LC50 in data set [1] was 25.8 µM. For the same molecule, the pIC50 in data set [2] was 3.84. Take `CC(C)=CCC/C(C)=C/CC1(CC=C(C)C)C(=O)C(O)=Cc2oc3cc(O)cc(O)c3c(=O)c21` (configuration not stated) [GARCINIANONE A]: the LC50 in data set [1] came out at 7.7 µM. Moreover, the negative-log IC50 (pIC50) in data set [2] was 3.97.
